# Compound activity: PubChem, several laboratories
# EBV gp42 inh: Epstein-Barr virus gp42 inhibitors, primary screen, biochemical, uHTS, fluorescence polarization; Glycoprotein 42 (Epstein-Barr virus (strain AG876)), Q1HVG2; Fluorescence polarization binding assay, mP read-out; inhibition, % (tested at 21.74 µM); 220,000 tested, 0.42% active; in the data active means inhibition above about 50%
# NCF1 inh: p47phox/p22phox peptide binding inhibitors, primary screen, biochemical, uHTS, NADPH oxidase regulatory subunit; Neutrophil cytosol factor 1 (Homo sapiens), P14598; fluorescence polarization, 2 h; inhibition, % at 24.7 µM; 220,000 tested, 0.53% active; AID 1274, 2008
# WT yeast gro inh: growth inhibition of WT strain, primary screen, mitochondrial fusion inhibitor project, WT and mutant strains, chemical genetic | mitochondrial fusion phenotypic screen | inhibition, % at 10 µM | 190,000 tested, 2.1% active | AID 1362, 2008; in the data active means inhibition above about 58%; tested in S. cerevisiae
# 14-3-3 Bad PPI: inhibitors of 14-3-3 zeta/Bad binding, primary screen, biochemical, TR-FRET, bovine 14-3-3 zeta; 14-3-3 protein zeta/delta (Bos taurus), P63103; TR-FRET 14-3-3zeta/Dy647-pBad peptide displacement, 1 h; inhibition, % at 21.7 µM; 220,000 tested, 0.71% active; AID 781, 2007;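 active means inhibition above about 70%, limit read from the data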
# RBBP9 inhibitor: human RBBP9 inhibitors, primary screen, biochemical, fluorescence polarization, FP-Rh probe, HTS; 220,000 tested, 0.2% active; inhibition, % at 7.94 µM; recombinant RBBP9; AID 1515, 2009;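 active means inhibition above the campaign mean of all tested compounds plus 3 SD, cut at about 14% in these data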
#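 Test system – recombinant human RBBP9 · Input – RBBP9 2.5 µM in dispensing solution, pre-mixing · Medium – Tris buffer pH 8.0, NaCl, Pluronic · Schedule – preincubation 30 min plus labeling 45 min at 25 °C · Measured by – fluorescence polarization · Measure – % inhibition · Controls – DMSO and no-protein wells · Replicates – one well per compound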
# eIF4E 4G PPI: eIF4E–eIF4G protein interaction inhibitors, primary screen, biochemical, uHTS, TR-FRET, eIF4GI fragment; TR-FRET eIF4E-eIF4GI(517-606) binding, 2 h; 220,000 tested, 0.37% active; inhibition, % at 21.7 µM; AID 782, 2007
# Numbers stand for hits; i = inactive; nt = no result given. The list is not random: actives were taken first. Their share in the collection is about 3.7%.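 How the source made its calls, unless noted: active means inhibition above about 30% (limit read from the data); inactive means the rest.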
SMILES,EBV gp42 inh,NCF1 inh,WT yeast gro inh,14-3-3 Bad PPI,RBBP9 inhibitor,eIF4E 4G PPI
Cc1ccc(C2N(c3ccc(Cl)cc3)C(=O)N3CCCN23)cc1 (configuration not stated),i,i,nt,i,i,i
O=C(CN1CCOCC1)N/N=C/c1cc2ccccc2nc1Cl,i,i,i,i,i,i
Cc1cccc(C)c1NC(=S)NCCSc1ccc(Cl)cc1,i,i,80,i,i,i
CCc1ccc(C(=O)/C=C/c2ccc([N+](=O)[O-])o2)cc1,i,i,60,i,i,i
CC(C)(C)c1ccc(Cn2c(=N)n(CC(O)c3ccco3)c3ccccc32)cc1 (configuration not stated),i,i,59.0,i,i,i
CN=C(Nc1cc(Cl)ccc1Cl)SC1CC(=O)N(c2ccc(C(=O)OC)cc2)C1=O (configuration not stated),i,i,69.3,i,i,i
COC(=O)CSc1cc(C(F)(F)F)nc(-c2ccccn2)n1,i,i,i,i,i,i
c1ccc(CSc2ccc(-c3ccccn3)nn2)nc1,i,i,i,i,i,i
CC1(C)CC(/C=C/c2ccccc2)=Nc2ccccc2N1,i,i,nt,i,i,i
COc1ccc2nc(SCC(=O)Nc3cc(OC)c(OC)cc3C(=O)O)c(C)cc2c1,i,i,i,i,i,i
NC(N)=NS(=O)(=O)c1ccc(NC(=S)NC(=O)c2sc3ccccc3c2Cl)cc1,i,i,i,76,i,i
O=C(CC1C(=O)NCCN1Cc1c(F)cccc1Cl)NCCCn1cccn1 (configuration not stated),i,i,nt,i,i,i
O=C(Nc1cccc(Cl)c1)O/N=C\c1ccncc1,i,i,i,i,i,i
COc1ccc(Cc2nnc(NS(=O)(=O)c3ccc(Cl)cc3)s2)cc1OC,i,i,i,i,i,i
OCCCc1nc2n(n1)C(c1cccs1)C=C(c1ccc(Br)cc1)N2 (configuration not stated),141,i,61,i,i,i
CC(/C=N\NC(=O)c1cccnc1)c1ccccc1 (configuration not stated),nt,nt,nt,nt,i,nt
FC(F)(F)c1cc(Sc2ccccc2)nc(-c2ccccn2)n1,i,i,65,i,i,i
Cc1cccn2c(=O)c(/C=N/O)c(NCc3ccccc3)nc12,i,i,nt,i,i,i
O=C(O)c1ccc(N2C(=O)CC(SC(=NCc3ccc4c(c3)OCO4)Nc3ccccc3)C2=O)cc1 (configuration not stated),i,i,nt,i,i,92.3
Cc1c(C(=O)c2ccc(Cl)c(Cl)c2)cnc2cc3c(cc12)OCO3,i,i,61,i,i,i
CN(C(=O)COC(=O)c1cc(NS(=O)(=O)c2cc([N+](=O)[O-])ccc2Cl)ccc1O)C1CCCCC1,i,i,i,i,i,i
O=C(/C(=C/O)N=Nc1ccccc1)c1ccc(Cl)cc1,i,i,67.6,i,i,i
Cc1nc2ccccc2c2oc(C(=O)Nc3ccc(C(C)C)cc3)cc12,i,i,61,i,i,i
OC(COCc1ccc(Cl)cc1)CN1CCN(CC(O)COCc2ccc(Cl)cc2)CC1 (configuration not stated),i,i,58,i,i,i
O=S(=O)(c1cccc(C(F)(F)F)c1)N1CCC(O)(c2cccnc2)CC1,i,i,i,i,i,i
COc1ccc(CNCCc2ccccc2)cc1OCC(N)=O,i,i,i,i,i,i
CCN1CCN(C(=S)Nc2ccc3nc4n(c(=O)c3c2)CCCCC4)CC1,i,i,i,i,i,i
CSc1cccc(NC(=O)Cc2ccccc2[N+](=O)[O-])c1,i,i,i,i,i,i
O=C1/C(=C/c2cccc3ccccc23)CCCc2ccccc21,i,i,63,i,i,i
COc1ccc(Nc2nc(-c3ccc4c(c3)NC(=O)CO4)cs2)cc1,i,i,i,i,i,i
